Measurements from PMC7658953 (ACS Omega, 2020).
In brackets after ≈: the same amount, converted by molar mass. Several values for one entry are separate records, joined by “and”; a condition that tells them apart may be missing. Equal entries are not always repeated.

Experiments:
MRSA ATCC 33591 [1] = assay: In vitro resistance development, serial passage study; type: cell-based, Staphylococcus aureus; conditions: cation-adjusted MHB, ratio of MIC after passage to MIC before first passage
[2] = system: murine red blood cells (RBCs); assay: Hemolytic activity; type: cell-based; conditions: 1 h
How it was run: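 Fresh murine RBCs washed twice in 35 mM PBS (150 mM NaCl, pH 7.4) and suspended at 4% (v/v). Mixed 1:1 with 2-fold serial dilutions of test compound in PBS and held 1 h at 37 °C. After centrifugation, supernatant diluted in PBS and hemoglobin read at 414 nm. Lysis % scaled between PBS and 0.1% Triton X-100 (100%). Duplicate wells, two days.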

MSSA ATCC 29213 [3] = assay: MIC, broth microdilution; type: cell-based, Staphylococcus aureus
How it was run: (§1)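 Broth microdilution: mid-log cells washed, suspended in cation-adjusted MHB or TSB (0.25% glucose, 0.5% NaCl), and adjusted to 10^8 CFU/mL (OD600 0.5). Added to 2-fold serial dilutions of test compound in 0.2% BSA/0.01% acetic acid, final about 2–5 × 10^5 CFU/mL in polypropylene wells. Incubated 16–18 h at 37 °C, 180 rpm; A600 read. MIC = lowest concentration fully inhibiting growth. Duplicates on at least two days.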

MRSA ATCC 33591 [4] = assay: MIC, broth microdilution; type: cell-based, Staphylococcus aureus
How it was run: as §1

S. aureus cells = assay: MIC of palmitic acid, preliminary studies; type: cell-based; conditions: Staphylococcus aureus
[5] = system: MSSA ATCC 29213 and MRSA ATCC 33591; assay: Killing kinetics of stationary phase cells in TSB medium, both strains pooled; type: cell-based, Staphylococcus aureus; conditions: 10 × MIC, 10^7 CFU/mL
How it was run: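 Adjusted to 10^7 CFU/mL (OD600 0.05) in the same medium and incubated at 37 °C with test compound at 30, 40 or 50 μM; vancomycin included as comparator. Aliquots taken at 15 and 30 min, 1, 2, 3 and 24 h, serially diluted and drop-plated; colonies counted after 16–18 h. Three independent runs.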

S. aureus biofilm = assay: Inhibition of biofilm formation, both strains pooled; type: cell-based, Staphylococcus aureus; conditions: identical conditions, 24 h, TSB, MSSA and MRSA
How it was run: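 Overnight S. aureus diluted to 10^5 CFU/mL in TSB (0.25% glucose, 0.5% NaCl). Biofilms grown 24 h at 37 °C in polystyrene wells with 20 μM test compound. Biomass by crystal violet after two PBS washes, read at 570 nm. Metabolic activity by resazurin: plate sonicated 5 min at 40 kHz, 30 min dark at room temperature, ex 550/em 590 nm. Viable cells by scraping into PBS, sonicating, plating and counting after 16–18 h at 37 °C.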

MSSA ATCC 29213 [6] = assay: Killing of stationary phase cells in PBS, colony count; type: cell-based, Staphylococcus aureus; conditions: 2 h, 10^5 CFU/mL stationary phase cells
How it was run: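 Stationary-phase cells washed once and resuspended in 10 mM PBS (150 mM NaCl, pH 7.4). Adjusted to about 10^8 CFU/mL (OD600 0.5), then diluted 10-fold serially to 10^5 CFU/mL. Exposed to test compound for 2 h at 37 °C, 180 rpm; aliquots diluted, plated and counted after overnight incubation at 37 °C. Bactericidal defined as >3 log reduction versus untreated control.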

[7] = system: 3T3 murine fibroblast cells; assay: Cytotoxicity, MTT assay; type: cell-based; conditions: 2% Triton X-100, positive control
How it was run: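 3T3 murine fibroblasts seeded at 0.2 × 10^5 cells/well in DMEM with 10% FBS for 24 h to about 75% confluence. Exposed to 20 or 50 μM test compound in serum-free DMEM for 2 h at 37 °C, 5% CO2. Washed, then 0.1 mg/mL MTT for 2 h in the dark; formazan dissolved in DMSO and read at 570 nm. Survival % = OD570 sample/untreated × 100. Two independent runs in duplicate.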

[8] = system: stationary phase S. aureus cells; assay: SEM and TEM of stationary phase cells; type: cell-based, Staphylococcus aureus; conditions: 20 μg/mL, positive control
[9] = Staphylococcus aureus, ATCC29213|MSSA
[10] = tryptic soy broth (0.25% glucose, 0.5% NaCl)
[11] = Staphylococcus aureus, ATCC33591|MRSA

For `O=C(O)c1cn(C2CC2)c2cc(N3CCNCC3)c(F)cc2c1=O` [ciprofloxacin], the “increase in MIC after 18 serial passages at sub-MIC concentrations” value (MRSA ATCC 33591 [1]) was 66 fold.

`CC[C@H](C)[C@H](NC(=O)CN)C(=O)NCC(=O)N[C@@H](C)C(=O)N[C@H](C(=O)N[C@@H](CC(C)C)C(=O)N[C@@H](CCCCN)C(=O)N[C@H](C(=O)N[C@@H](CC(C)C)C(=O)N[C@H](C(=O)N[C@H](C(=O)NCC(=O)N[C@@H](CC(C)C)C(=O)N1CCC[C@H]1C(=O)N[C@@H](C)C(=O)N[C@@H](CC(C)C)C(=O)N[C@H](C(=O)N[C@@H](CO)C(=O)N[C@@H](Cc1c[nH]c2ccccc12)C(=O)N[C@H](C(=O)N[C@@H](CCCCN)C(=O)N[C@@H](CCCNC(=N)N)C(=O)N[C@@H](CCCCN)C(=O)N[C@@H](CCCNC(=N)N)C(=O)N[C@@H](CCC(N)=O)C(=O)N[C@@H](CCC(N)=O)C(N)=O)[C@@H](C)CC)[C@@H](C)CC)[C@@H](C)O)[C@@H](C)O)C(C)C)C(C)C` [melittin] was tested, and the “HC50 (concentration that causes lysis of 50% of the RBCs)” value [2] was at most 3.9 µM.

With `Cc1onc(-c2ccccc2)c1C(=O)N[C@@H]1C(=O)N2[C@@H]1SC(C)(C)[C@@H]2C(=O)O` [oxacillin] the MIC (MSSA ATCC 29213 [3]; [9]) was < 0.8 µM and < 0.35 µg/mL, the MIC (MSSA ATCC 29213 [3]; [10]) was < 0.8 μM and < 0.35 μg/mL and the MIC (MRSA ATCC 33591 [4]; [11]) was 134 µM to 268 µM and 56.8 µg/mL to 114 µg/mL. For the same compound, the MIC (MRSA ATCC 33591 [4]; [10]) was 134.1–268.3 μM and 56.8–113.6 μg/mL.

`CCCCCCCCCCCCCCCC(=O)O` [palmitic acid] showed an MIC (S. aureus cells) of over 50 µM.

In the case of `CN[C@H](CC(C)C)C(=O)N[C@H]1C(=O)N[C@@H](CC(N)=O)C(=O)N[C@H]2C(=O)N[C@H]3C(=O)N[C@H](C(=O)N[C@H](C(=O)O)c4cc(O)cc(O)c4-c4cc3ccc4O)[C@H](O)c3ccc(c(Cl)c3)Oc3cc2cc(c3O[C@@H]2O[C@H](CO)[C@@H](O)[C@H](O)[C@H]2O[C@H]2C[C@](C)(N)[C@H](O)[C@H](C)O2)Oc2ccc(cc2Cl)[C@H]1O` [vancomycin], the MIC (MSSA ATCC 29213 [3]; [9]) is reported as 0.48 µM (≈ 0.696 µg/mL), the MIC (MSSA ATCC 29213 [3]; [10]) is reported as 0.48 µM (≈ 0.696 µg/mL) and the “increase in MIC after 18 serial passages at sub-MIC concentrations” value (MRSA ATCC 33591 [1]) is reported as 8 fold. For the same compound, the MIC (MRSA ATCC 33591 [4]; [11]) was 0.48 to 0.96 µM (≈ 0.696 to 1.39 µg/mL), the MIC (MRSA ATCC 33591 [4]; [10]) was 0.48−0.96 μM and the “log reduction in the cell count” value ([5]; 24 h, range over MSSA and MRSA) was 3.4–4.4 log. The cell viability ([5]; up to 3 h) was “did not affect the cell viability”, the “log reduction in the viable cell count of the biofilm” value (S. aureus biofilm) was at least 4.8 log and the “reduction of biofilm biomass (crystal violet)” value (S. aureus biofilm) was at least 98.32 ± 0.95%. The “reduction of metabolic activity in the biofilm (resazurin)” value (S. aureus biofilm) was 100%.

For “Ac-H^6-F^7-R^8-W^9-G^10-K^11-P^12-V^13-NH2 [α-MSH(6-13)]”, the “log reduction in viable cell count” value (MSSA ATCC 29213 [6]; 20 μM) was about 2 log and the “log reduction in viable cell count” value (MSSA ATCC 29213 [6]; 50 μM) was about 2 log.

For Ac-K^11-P^12-V^13-NH2 [α-MSH(11-13)], the “log reduction in viable cell count” value (MSSA ATCC 29213 [6]; 150 μM) was 0.7 log.

For Triton X-100, the “reduction in survival of the cells relative to untreated growth control” value [7] was 52.8%.

gramicidin D was tested, and the “bacterial morphology and surface integrity in SEM and TEM” value [8] was “presence of cell debris, dents on the surface, and loss in shape of the cells”.
